Molecules are shown by their SMILES.

Results on 45 molecules are retold here after ChEMBL document CHEMBL2177011, “Discovery, synthesis, and biological evaluation of orally active pyrrolidone derivatives as novel inhibitors of p53-MDM2 protein-protein interaction” (J Med Chem, 2012).

For test [1], the target named is Tumour suppressor p53/oncoprotein Mdm2 (Homo sapiens, UniProt Q00987). As to the kind of experiment: (§1) Inhibition of p53-MDM2 interaction after 1 hr by fluorescence polarization assay. Type of test: protein assay. Background: In fluorescence polarisation assays a small probe gives low polarisation when free and higher when bound to something large.
Sequence of Tumour suppressor p53/oncoprotein Mdm2 (Homo sapiens, UniProt Q00987) (P04637 whole entry): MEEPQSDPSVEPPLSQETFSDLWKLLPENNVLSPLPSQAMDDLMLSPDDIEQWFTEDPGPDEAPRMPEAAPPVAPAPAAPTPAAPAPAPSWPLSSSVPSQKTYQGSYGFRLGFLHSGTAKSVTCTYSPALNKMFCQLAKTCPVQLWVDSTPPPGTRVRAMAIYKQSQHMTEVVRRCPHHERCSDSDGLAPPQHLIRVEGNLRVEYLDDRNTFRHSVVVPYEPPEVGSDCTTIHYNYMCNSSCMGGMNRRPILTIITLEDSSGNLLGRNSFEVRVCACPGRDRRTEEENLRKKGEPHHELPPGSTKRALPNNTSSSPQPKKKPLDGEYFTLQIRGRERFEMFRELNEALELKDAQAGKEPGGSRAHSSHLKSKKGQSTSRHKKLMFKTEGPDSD
Sequence of Tumour suppressor p53/oncoprotein Mdm2 (Homo sapiens, UniProt Q00987) (Q00987 whole entry): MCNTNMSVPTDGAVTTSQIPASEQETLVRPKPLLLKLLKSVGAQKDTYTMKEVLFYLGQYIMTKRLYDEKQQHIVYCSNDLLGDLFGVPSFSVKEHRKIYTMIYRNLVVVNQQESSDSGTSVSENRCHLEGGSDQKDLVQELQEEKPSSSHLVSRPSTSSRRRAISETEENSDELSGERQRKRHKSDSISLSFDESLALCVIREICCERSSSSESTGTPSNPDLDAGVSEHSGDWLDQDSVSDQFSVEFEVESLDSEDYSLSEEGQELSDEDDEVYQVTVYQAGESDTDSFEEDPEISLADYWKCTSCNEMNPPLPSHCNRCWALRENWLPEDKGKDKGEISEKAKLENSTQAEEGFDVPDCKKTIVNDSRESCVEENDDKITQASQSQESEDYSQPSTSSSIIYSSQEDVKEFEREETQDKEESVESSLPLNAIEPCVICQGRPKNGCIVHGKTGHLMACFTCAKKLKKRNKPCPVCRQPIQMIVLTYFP
The subject of the next test is NCI-H1299. Description: Antiproliferative activity against p53 deficient human NCI-H1299 cells after 72 hrs by MTT assay. The class given is functional, cell-based. The conditions noted are these: NCI-H1299, 72 h. Put shortly:
(§2)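 Cells seeded at 5−6 × 10⁴ per well and cultured 24 h, then exposed in triplicate wells to a range of compound concentrations for 72 h, with 0.1% DMSO as control. MTT (5 mg/mL solution) was added for 4 h at 37 °C, formazan dissolved in DMSO, absorbance read at 570 nm. Drug-free wells served as blanks; IC50 calculated.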

For another test, the system named is A549. As to the kind of experiment: Antiproliferative activity against human A549 cells expressing wild type p53 after 72 hrs by MTT assay. The class given is functional, cell-based. The conditions noted are these: Homo sapiens, A549, 72 h; read-out: IC50. A digest of the protocol:
as §2
A general note: Tetrazolium assays rely on reduction of a dye to a coloured formazan, in cell work by metabolically active cells.

A further test deals with U2OS. Description: Antiproliferative activity against human U2OS cells expressing wild type p53 after 72 hrs by MTT assay. Type of test: functional, cell-based. The following applies: Homo sapiens, U2OS, 72 h; read-out: IC50. A digest of the protocol: as §2
Another test concerns SAOS-2. As to the kind of experiment: Antiproliferative activity against p53 deficient human Saos2 cells after 72 hrs by MTT assay. The class given is functional, cell-based. The conditions noted are these: SAOS-2, 72 h. Put shortly:
as §2

Test [2] concerns the target Tumour suppressor p53/oncoprotein Mdm2 (Homo sapiens, UniProt P04637+Q00987). Described as §1. Type of test: protein assay.

Sequence of Tumour suppressor p53/oncoprotein Mdm2 (Homo sapiens, UniProt P04637+Q00987) (P04637 whole entry): as the sequence (P04637 whole entry) above
Sequence of Tumour suppressor p53/oncoprotein Mdm2 (Homo sapiens, UniProt P04637+Q00987) (Q00987 whole entry): as the sequence (Q00987 whole entry) above

What is called Ki is a dissociation constant, usually derived from enzyme kinetics or from competition with a known ligand. The molecule `O=C(C1=C(O)C(=O)N(CCc2ccccc2)C1c1ccc(Br)cc1)c1cccs1` (configuration not stated) showed a Ki in test [1] of 12 µM.
Still for that read-out and setting: in the case of `O=c1c2cnn(-c3ccccc3)c2nc(Cc2ccccc2)n1Cc1ccccc1` it was 2.13 µM; in that of `O=C(C1=C(O)C(=O)N(CCCn2ccnc2)C1c1ccc(Br)cc1)c1ccc(Cl)cc1` (configuration not stated), 0.91 µM.
A word on the IC50: it is the concentration that gives 50% inhibition. Take `Cc1ccc(NC2=C(C(=O)c3ccccc3)C(c3ccc(Br)cc3)N(CCCn3ccnc3)C2=O)cc1` (configuration not stated): the IC50 in the test on NCI-H1299 was determined as 25.8 µM; in the test on A549, 29.4 µM; with U2OS it was 24.1 µM; in the test on SAOS-2 it was 31.9 µM. This molecule came in with a Ki in test [1] of 0.14 µM.
Regarding `O=C(C1=C(O)C(=O)N(CCCn2ccnc2)C1c1cccc(O)c1)c1ccccc1` (configuration not stated), the Ki result in test [2] is on record as “Not Active”.
In turn, `O=C(C1=C(O)C(=O)N(CCCn2ccnc2)C1c1ccc(Br)cc1)c1ccccc1[N+](=O)[O-]` (configuration not stated) showed a Ki in test [1] of 15.3 µM.
`O=C(CSc1nnc(-c2ccc(O)cc2)n1-c1ccccc1)Nc1ccccc1`: the Ki in test [1] was determined as 86 µM.
As for `O=C(C1=C(O)C(=O)N(CCCn2ccnc2)C1c1ccc(Br)cc1)c1ccc([N+](=O)[O-])cc1` (configuration not stated), in test [1], affinity was put at a Ki of 2.54 µM.
Molecule `O=C(C1=C(O)C(=O)N(CCCn2ccnc2)C1c1ccc(Cl)cc1)c1ccc2c(c1)OCCO2` (configuration not stated) yielded a Ki in test [1] of 1.37 µM.
For the molecule `COc1ccc(C2C(C(=O)c3ccccc3)=C(O)C(=O)N2CCCn2ccnc2)cc1` (configuration not stated), the Ki entry in test [2] is listed as “Not Active”.
In test [1], `Cc1ccc(C2C(C(=O)c3ccccc3)=C(O)C(=O)N2CCCn2ccnc2)cc1` (configuration not stated) came in with a Ki of 0.78 µM.
`COc1ccc(C(=O)C2=C(O)C(=O)N(c3nccs3)C2c2ccc(C)cc2)cc1` (configuration not stated) yielded a Ki in test [1] of 2.5 µM.
`O=C(C1=C(Nc2cccc(Br)c2)C(=O)N(CCCn2ccnc2)C1c1ccc(Br)cc1)c1ccccc1` (configuration not stated): the IC50 was determined as 11.5 µM in the test with NCI-H1299, 15.8 µM with A549, 11.9 µM with U2OS and 9.09 µM with SAOS-2. The Ki in test [1] came out at 0.15 µM.
On to `O=C(C1=C(O)C(=O)N(CCCn2ccnc2)C1c1ccc(Cl)nc1)c1ccccc1` (configuration not stated), for which, in test [2], the Ki entry is given as “Not Active”.
In test [1], `O=C(C1=C(O)C(=O)N(CCCn2ccnc2)C1c1ccc(Cl)cc1Cl)c1ccccc1` (configuration not stated) registered a Ki of 39.4 µM.
Take `O=C(C1=C(O)C(=O)N(CCCn2ccnc2)C1c1cccnc1)c1ccccc1` (configuration not stated): the Ki result in test [2] is on record as “Not Active”.
On to `O=C(C1=C(Nc2ccc(Br)cc2)C(=O)N(CCCn2ccnc2)C1c1ccc(Br)cc1)c1ccccc1` (configuration not stated), for which the IC50 is 19.2 µM with NCI-H1299, 22.2 µM in the test on A549, 13 µM in the test on U2OS and 23.8 µM in the test with SAOS-2. The molecule also yielded a Ki in test [1] of 0.19 µM.
`O=C(C1=C(O)C(=O)N(CCCn2ccnc2)C1c1ccc(F)cc1)c1ccccc1` (configuration not stated) returned a Ki in test [1] of 0.88 µM.
The molecule `Cc1cc(C)cc(C2C(C(=O)c3ccccc3)=C(O)C(=O)N2CCCn2ccnc2)c1` (configuration not stated) yielded a Ki in test [1] of 0.91 µM.
Consider `O=C(C1=C(O)C(=O)N(CCCn2ccnc2)C1c1ccc([N+](=O)[O-])cc1)c1ccccc1` (configuration not stated), for which the Ki in test [1] came to 0.7 µM.
In the case of `O=C(C1=C(O)C(=O)N(CCCn2ccnc2)C1c1ccccc1O)c1ccccc1` (configuration not stated), the Ki entry in test [2] is recorded as “Not Active”.
On to `COc1ccc(CCN2C(=O)C(O)=C(C(=O)c3cccs3)C2c2ccc(C)cc2)cc1` (configuration not stated), for which, in test [1], the affinity, expressed as Ki, was 48.8 µM.
As for `O=C(C1=C(O)C(=O)N(CCCn2ccnc2)C1c1ccc(C(F)(F)F)cc1)c1ccccc1` (configuration not stated), the affinity in test [1] corresponds to a Ki of 0.81 µM.
As for `O=C(C1=C(O)C(=O)N(CCCn2ccnc2)C1c1ccc(Cl)cc1)c1ccccc1` (configuration not stated), the Ki in test [1] came out at 23.3 µM.
For `O=C(C1=C(O)C(=O)N(CCCn2ccnc2)C1c1ccc2ccccc2c1)c1ccccc1` (configuration not stated), the inhibition constant Ki entry in test [2] is “Not Active”.
With `O=C(C1=C(O)C(=O)N(CCCn2ccnc2)C1c1ccc(Br)cc1)c1ccc(F)cc1` (configuration not stated), the affinity in test [1] corresponds to a Ki of 1.46 µM.
For the molecule `O=C(C1=C(O)C(=O)N(CCCn2ccnc2)C1c1cccc([N+](=O)[O-])c1)c1ccccc1` (configuration not stated), in test [1], the affinity corresponds to a Ki of 0.83 µM.
`O=C(C1=C(O)C(=O)N(Cc2cccnc2)C1c1ccc(Cl)cc1)c1ccccc1` (configuration not stated) showed a Ki in test [1] of 0.57 µM. The Ki values of the last two molecules are within 1.5-fold of each other.
Regarding `O=C(C1=C(NCc2ccccc2)C(=O)N(CCCn2ccnc2)C1c1ccc(Br)cc1)c1ccccc1` (configuration not stated), the IC50 in the test with NCI-H1299 was determined as 25.3 µM; in the test with A549, 52.8 µM; in the test on U2OS, 32.5 µM; in the test on SAOS-2, 31.6 µM. In test [1], this molecule came in with a Ki of 0.47 µM.
Regarding `O=C(C1=C(O)C(=O)N(CCCn2ccnc2)C1c1ccccn1)c1ccccc1` (configuration not stated), the Ki result in test [2] was “Not Active”.
`CC(C)(C)c1ccc(C2C(C(=O)c3ccccc3)=C(O)C(=O)N2CCCn2ccnc2)cc1` (configuration not stated): in test [1], the affinity, expressed as Ki, was 10.9 µM.
Regarding `O=C(C1=C(Nc2ccc(F)cc2)C(=O)N(CCCn2ccnc2)C1c1ccc(Br)cc1)c1ccccc1` (configuration not stated), the IC50 with NCI-H1299 is 25.4 µM; in the test with A549 it was 27.4 µM; with U2OS, 30 µM; in the test with SAOS-2, 32.7 µM. Moreover, in test [1], the affinity, expressed as Ki, was 0.43 µM.
`O=C(C1=C(Nc2ccc(OC(F)(F)F)cc2)C(=O)N(CCCn2ccnc2)C1c1ccc(Br)cc1)c1ccccc1` (configuration not stated): the IC50 was 11.5 µM in the test with NCI-H1299, 20.8 µM with A549, 11.5 µM in the test with U2OS and 17.9 µM in the test with SAOS-2. The Ki in test [1] amounted to 0.12 µM.
As for `O=C(C1=C(O)C(=O)N(CCCn2ccnc2)C1c1cccs1)c1ccccc1` (configuration not stated), the Ki result in test [2] is “Not Active”.
In the case of `O=C(C1=C(Nc2ccc(Cl)cc2)C(=O)N(CCCn2ccnc2)C1c1ccc(Br)cc1)c1ccccc1` (configuration not stated), the IC50 in the test with NCI-H1299 worked out at 25 µM; in the test with A549, 29.9 µM; in the test with U2OS, 22.8 µM; with SAOS-2, 24.8 µM. This molecule gave a Ki in test [1] of 0.23 µM.
In turn, `c1ccc(CN2CCN(Cc3ccccc3)C2c2cccnc2)cc1` gave a Ki in test [1] of 1.76 µM.
As for `O=C(C1=C(Nc2ccccc2)C(=O)N(CCCn2ccnc2)C1c1ccc(Br)cc1)c1ccccc1` (configuration not stated), the IC50 with NCI-H1299 came to 21.2 µM; in the test on A549 it was 24.1 µM; in the test on U2OS, 25.7 µM; in the test on SAOS-2, 24.4 µM. The molecule also came in with a Ki in test [1] of 0.14 µM.
`Cc1ccc(C2C(C(=O)c3ccccc3)=C(O)C(=O)N2CCCn2ccnc2)c(C)c1` (configuration not stated) yielded a Ki in test [1] of 10.7 µM.
With `O=C(C1=C(Nc2ccc(I)cc2)C(=O)N(CCCn2ccnc2)C1c1ccc(Br)cc1)c1ccccc1` (configuration not stated), the IC50 in the test on NCI-H1299 was found to be 19.4 µM; with A549 it was 24.5 µM; in the test on U2OS, 12 µM; in the test with SAOS-2, 23.4 µM. Further, the Ki in test [1] came to 0.27 µM.
Turning to `C[C@@H](NC1=C(C(=O)c2ccccc2)[C@H](c2ccc(Br)cc2)N(CCCn2ccnc2)C1=O)c1ccccc1`, the IC50 in the test on NCI-H1299 is 17 µM; with A549, 15.7 µM; in the test on U2OS, 30.8 µM; with SAOS-2, 13.2 µM.
As for `O=C(C1=C(O)C(=O)N(CCCn2ccnc2)C1c1ccc(Br)cc1)c1ccc(I)cc1` (configuration not stated), in test [1], affinity was put at a Ki of 3.59 µM.
For the molecule `O=C(C1=C(Nc2ccccc2Br)C(=O)N(CCCn2ccnc2)C1c1ccc(Br)cc1)c1ccccc1` (configuration not stated), the IC50 came to 15.6 µM in the test with NCI-H1299, 20.1 µM in the test on A549, 16.9 µM with U2OS and 19.6 µM in the test with SAOS-2. The molecule further yielded a Ki in test [1] of 0.15 µM.
The matching figures for `CCOc1ccc(NC2=C(C(=O)c3ccccc3)C(c3ccc(Br)cc3)N(CCCn3ccnc3)C2=O)cc1` (configuration not stated): 19.9 µM, 20.2 µM, 26.2 µM, 30.9 µM and 0.35 µM.
In turn, `O=C(C1=C(O)C(=O)N(CCCn2ccnc2)C1c1ccccc1Br)c1ccccc1` (configuration not stated) registered a Ki in test [1] of 0.43 µM.
Regarding `O=C(C1=C(O)C(=O)N(CCCn2ccnc2)C1c1ccc(Br)cc1)c1ccc(Br)cc1` (configuration not stated), the Ki in test [1] amounted to 24.9 µM.
